Consider 42 compounds from ChEMBL document CHEMBL1134251, “Quinazolines as cyclin dependent kinase inhibitors” (Bioorg Med Chem Lett, 2001).

In test [1] the target is Cyclin-dependent kinase 2/cyclin E (Homo sapiens, UniProt P24941). The test is described as follows: In vitro inhibitory activity against human cyclin dependent kinase (CDK2/E). The format is protein-complex assay.
Test [2] concerns the target Cyclin-dependent kinase 4/cyclin D1 (Homo sapiens, UniProt P11802). Nature of the test: In vitro inhibitory activity against human cyclin dependent kinase (CDK4/D1). The format is protein-complex assay.
The next test deals with HCT-116. Nature of the test: Inhibition SRB HCT 116 cancer cell proliferation. As to conditions: Homo sapiens. The format is functional, cell-based. In outline:
(§1)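 Growth-inhibition assay in HCT 116 cancer cells, with IC50 as the read-out. AG1523 cells are normal human fibroblasts and were run under the same assay conditions as HCT 116.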

For test [3], the target named is Cyclin-dependent kinase 2/cyclin A (Homo sapiens, UniProt P24941). The test is described as follows: Inhibition of human cyclin dependent kinase 2 (CDK2/A). It is filed as protein-complex assay.
Test [4] has as its target T1, Cyclin-dependent kinase 1/cyclin B (Homo sapiens, UniProt P06493). The test is described as follows: Inhibition of human cyclin dependent kinase 1 (CDC2/B). The format is protein-complex assay.
In another test the test system is AG1523. Nature of the test: Inhibition of SRB AG1523 cancer cell proliferation. It is filed as functional, cell-based. As to conditions: Homo sapiens, in the assay text read “normal human fibroblast cell” for “cancer cell”. In outline: as §1
The target of test [5] is T1, Cyclin-dependent kinase 1/cyclin B. Nature of the test: Inhibition of human cyclin dependent kinase 1 (CDK1/B). It is filed as protein-complex assay.
Test [6] in a line: Inhibition of human cyclin dependent kinase 6 (CDK6/D2).
Test [7] has as its target Cyclin-dependent kinase 4/cyclin D1 (Homo sapiens) (UniProt P11802+P24385). The test is described as follows: Inhibition of human cyclin dependent kinase 4 (CDK4/D1) at 50 uM. On the set-up: scale not given: the % may be the effect or the level left. It is filed as protein-complex assay.

pIC50: −log10 of the molar value.

Broadly, the pIC50 is −log10 of the IC50, conventionally taken in molar units.

Chain of Cyclin-dependent kinase 4/cyclin D1 (P11802 whole entry): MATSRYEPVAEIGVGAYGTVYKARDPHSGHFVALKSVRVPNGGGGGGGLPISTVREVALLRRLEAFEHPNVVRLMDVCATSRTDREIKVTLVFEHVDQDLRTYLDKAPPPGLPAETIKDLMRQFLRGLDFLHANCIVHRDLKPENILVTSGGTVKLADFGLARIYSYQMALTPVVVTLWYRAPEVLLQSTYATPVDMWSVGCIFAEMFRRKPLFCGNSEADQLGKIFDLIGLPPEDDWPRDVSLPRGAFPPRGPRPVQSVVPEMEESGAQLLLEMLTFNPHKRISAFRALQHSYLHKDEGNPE
Chain of Cyclin-dependent kinase 4/cyclin D1 (P24385 whole entry, further chain): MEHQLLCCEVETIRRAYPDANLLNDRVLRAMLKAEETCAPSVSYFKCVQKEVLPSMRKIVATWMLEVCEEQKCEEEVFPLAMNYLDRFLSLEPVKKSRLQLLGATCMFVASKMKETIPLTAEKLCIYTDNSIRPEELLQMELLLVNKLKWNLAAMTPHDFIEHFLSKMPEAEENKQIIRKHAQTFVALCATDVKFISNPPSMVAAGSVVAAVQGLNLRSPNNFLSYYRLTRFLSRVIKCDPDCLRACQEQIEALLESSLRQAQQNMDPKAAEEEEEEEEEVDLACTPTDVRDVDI

For the compound `CC(C)(C)Nc1nc(C(F)(F)F)nc2ccc(-c3ccc(N)cc3)cc12`, the pIC50 in test [1] was 5.96; in test [2], less than 5.96.

As to `COc1ccccc1-c1ccc2nc(C(F)(F)F)nc(NC(C)(C)C)c2c1`, the negative logarithm of the IC50 (pIC50) in test [1] is 6.00; in test [2], less than 5.57.

For `CC(C)(C)Nc1nc(C(=O)O)nc2ccccc12`, the negative logarithm of the IC50 (pIC50) in [1] is less than 3.09; in [2] it was less than 3.39.

With `CCCC(C)Nc1nc(C(F)(F)F)nc2ccccc12` (stereo not drawn), the pIC50 in test [1] is 3.61; in [2], 3.92.

`Fc1cccc(CNc2nc(C(F)(F)F)nc3ccccc23)c1`: the pIC50 is 4.81 in test [1] and less than 4.41 in test [2].

Turning to `CC(C)(C)Nc1nc(C(F)(F)F)nc2ccc(-c3ccc(Cl)cc3Cl)cc12`, the pIC50 is less than 4.92 in test [1] and less than 5.62 in test [2].

For `COc1cccc(-c2ccc3nc(C(F)(F)F)nc(NC(C)(C)C)c3c2)c1`, the figures for the pIC50 in test [1] and in test [2] were 5.48 and less than 5.17, respectively.

Take `CC(C)(C)Nc1nc(-c2ccccc2)nc2ccccc12`: in test [2], the pIC50 was less than 3.44.

As to `C[C@@H](Nc1nc(C(F)(F)F)nc2ccccc12)c1ccccc1`, the pIC50 in [1] was 5.49; in [2], 4.41.

Consider `CC(C)(C)Nc1nc(C(N)=O)nc2ccccc12`, for which the figures for the pIC50 in test [1] and in [2] were 3.78 and less than 3.31, respectively.

In the case of `CC(C)(C)Nc1nc(C(F)(F)F)nc2ccc(-c3ccc(Cl)cc3)cc12`, the pIC50 in test [1] was 5.59; in test [2], less than 4.59.

As for `CC(C)(C)Nc1nc(C(F)(F)F)nc2ccc(-c3ccc(O)cc3)cc12`, the pIC50 in test [1] was 6.15; in [2], 4.96.

Turning to `COc1ccc(-c2ccc3nc(C(F)(F)F)nc(NC(C)(C)C)c3c2)cc1`, the pIC50 was 5.00 in [1] and less than 4.57 in test [2].

Turning to `CC(C)(C)Nc1nc(C(F)(F)F)nc2ccc(-c3cccc(C(N)=O)c3)cc12`, the pIC50 was 5.89 in [1] and less than 5.60 in [2].

As to `CCC(C)(C)Nc1nc(C(F)(F)F)nc2ccccc12`, the pIC50 in test [1] was 5.85; in test [2], 4.77.

Take `CC(C)(C)Nc1nc(C(Cl)(Cl)Cl)nc2ccccc12`: the negative logarithm of the IC50 (pIC50) is 4.60 in the test with HCT-116; 4.59 in test [3]; 4.64 in [4]; 5.21 in test [1]; 4.92 in test [2].

Regarding `CC(C)(C)Nc1nc(C(F)(F)F)nc2ccc(-c3ccccc3)cc12`, the pIC50 in [1] is 5.74; in test [2], 5.11.

For `CC(C)(C)Nc1nc(C(F)(F)F)nc2ccc(-c3cccs3)cc12`, the figures for the pIC50 in [1] and in test [2] were 5.93 and 5.19, respectively.

Take `CC(C)(Nc1nc(C(F)(F)F)nc2ccccc12)c1ccccc1`: the pIC50 in test [1] was 4.85; in test [2], less than 3.82.

Consider `CC(C)(C)Nc1nc(C(F)(F)F)nc2ccccc12`, for which the pIC50 in the test on HCT-116 is 4.69; in the test with AG1523 it was less than 4.13; in [1], 5.82; in test [2], 4.84.

Turning to `CC(C)(C)Nc1ncnc2ccccc12`, the pIC50 in [1] is less than 4.30; in [2], less than 3.61.

For `OCC1CCCN1c1nc(C(F)(F)F)nc2ccccc12` (stereo not drawn), the pIC50 in test [1] was 4.83; in [2], 4.20.

`CC(C)(C)Nc1nc(C(F)(F)F)nc2ccc(-c3cccc(N)c3)cc12` had a pIC50 in [2] of less than 5.68.

For `C#CC(C)(C)Nc1nc(C(Cl)(Cl)Cl)nc2ccccc12`, the pIC50 with HCT-116 was 4.82; in test [5], 4.46; in [1], 4.87; in test [2], 4.62.

As to `CC(C)(C)Nc1nc(C(F)(F)F)nc2ccc(-c3ccc(-c4cccnc4)cc3)cc12`, the negative logarithm of the IC50 (pIC50) in test [1] was 5.92; in [2], 5.08.

Turning to `CC(Nc1nc(C(F)(F)F)nc2ccccc12)c1ccccc1` (stereo not drawn), the negative logarithm of the IC50 (pIC50) in test [1] was 5.17; in [2], 4.23.

On to `CC(C)(C)Nc1nc(C(F)(F)F)nc2ccc(O)cc12`, for which the pIC50 in the test on HCT-116 was 5.14; in the test on AG1523, less than 4.74; in test [1] it was 5.94; in test [2], 4.74.

Take `Fc1cc(F)cc(CNc2nc(C(F)(F)F)nc3ccccc23)c1`: the values for the negative logarithm of the IC50 (pIC50) in test [1] and in test [2] were 5.05 and less than 4.72, respectively.

Regarding `CCOC(=O)c1nc(NC(C)(C)C)c2ccccc2n1`, the figures for the pIC50 in test [1] and in test [2] were less than 5.24 and 3.77, respectively.

As to `CC(C)(C)Nc1nc(C(F)(F)F)nc2ccc(-c3ccsc3)cc12`, the pIC50 in the test on HCT-116 is 4.74; in the test with AG1523 it was less than 4.55; in [1], 6.26; in [2], 5.45.

Take `CC(C)(C)Nc1nc(C(F)(F)F)nc2ccc(C(F)(F)F)cc12`: the pIC50 in the test with HCT-116 was 4.73; in [3], 5.69; in [6], 4.25; in [5], less than 6.13; in the test on AG1523, less than 4.23; in test [1], 6.10. Moreover, the pIC50 in [2] is less than 4.43.

Regarding `CC(Nc1nc(C(F)(F)F)nc2ccccc12)c1ccc(F)cc1` (stereo not drawn), the pIC50 in test [1] is 4.78. Also, the Activity in test [7] came to 35%.

As to `CC(C)(C)Nc1nc(C(F)(F)F)nc2ccc(-c3cccnc3)cc12`, the pIC50 in test [2] is 5.08.

Regarding `OC1CCCN(c2nc(C(F)(F)F)nc3ccccc23)C1` (stereo not drawn), the figures for the pIC50 in test [1] and in [2] were 4.49 and less than 4.08, respectively.

For the compound `CC(C)(C)Nc1nc(Nc2ccccc2)nc2ccccc12`, the pIC50 in test [1] was less than 4.47; in [2] it was less than 3.77.

Consider `CC(C)(C)Nc1nc(C(F)(F)C(F)(F)F)nc2ccccc12`, for which the pIC50 in test [1] is 4.92; in test [2] it was less than 4.70.

As for `CC(C)(C)Nc1nc(C(F)(F)F)nc2ccc(-c3cccc(O)c3)cc12`, the values for the pIC50 in test [1] and in test [2] were 6.00 and 4.92, respectively.

As for `CC(C)(CO)Nc1nc(C(F)(F)F)nc2ccccc12`, the pIC50 in [1] was 5.64; in test [2], 4.82.

Regarding `CC(C)S(=O)(=O)Nc1nc(C(F)(F)F)nc2ccccc12`, the pIC50 is less than 4.51 in [1] and less than 3.80 in test [2].

In turn, `C[C@H](Nc1nc(C(F)(F)F)nc2ccccc12)c1ccccc1` showed a pIC50 in test [1] of 4.51. This compound also came in with an Activity in test [7] of 40%.

Take `CC(C)(C)Nc1nc(C(F)(F)F)nc2ccc(-c3ccco3)cc12`: the negative-log IC50 (pIC50) in test [1] is 5.92; in test [2] it was less than 5.52.

With `CC(C)(C)Nc1nc(C(F)(F)F)nc2ccc(NC=O)cc12`, the negative logarithm of the IC50 (pIC50) is 5.24 in the test with HCT-116, 6.03 in test [1] and 4.85 in test [2].
